Experimental data from ChEMBL document CHEMBL1150419, “Structure-activity relationships of a peptide inhibitor of the human FcRn:human IgG interaction” (Bioorg Med Chem, 2008).
Bridge positions count the residues as written; N and C are the ends. Peptide text beside a SMILES is read from it.

Key:
[1] = biological target: T1, IgG receptor FcRn large subunit p51 (Homo sapiens, UniProt P55899); assay: Binding affinity to human FcRn at pH 6 by surface plasmon resonance assay
In short: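 Soluble human FcRn coupled to the dextran surface of a CM5 chip; peptide dilutions flowed over the chip. The equilibrium response at each dilution was plotted against concentration and fitted to a steady-state affinity model to give Kd.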

[2] = biological target: T1, IgG receptor FcRn large subunit p51; assay: Inhibition of human IgG binding to soluble human FcRn by ELISA
In short: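 Biotinylated soluble human FcRn immobilized on neutravidin plates, incubated with hIgG (3 nM, constant) and peptide at varying concentrations for 2 h at 37 °C. After washing, bound hIgG detected with peroxidase-conjugated hIgG-specific Fab fragments.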

T1 sequence (P55899 whole entry): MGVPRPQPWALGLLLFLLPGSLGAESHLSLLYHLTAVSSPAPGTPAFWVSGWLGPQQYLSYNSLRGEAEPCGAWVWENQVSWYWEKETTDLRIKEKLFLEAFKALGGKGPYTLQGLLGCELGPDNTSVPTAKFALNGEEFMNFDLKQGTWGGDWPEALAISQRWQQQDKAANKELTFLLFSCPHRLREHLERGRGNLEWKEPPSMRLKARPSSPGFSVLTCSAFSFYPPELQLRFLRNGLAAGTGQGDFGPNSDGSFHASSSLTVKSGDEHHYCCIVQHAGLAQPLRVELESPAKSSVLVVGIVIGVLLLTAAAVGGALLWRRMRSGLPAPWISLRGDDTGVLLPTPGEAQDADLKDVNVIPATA

Row | Kd [1] [µM] | IC50 [2] [µM] | Compound
1 | 0.48 | 2 | CC(C)C[C@H](NC(=O)[C@@H](C)NC(=O)CNC(=O)[C@H](Cc1ccccc1)NC(=O)[C@H](Cc1cnc[nH]1)NC(=O)CNC(=O)[C@@H](NC(=O)[C@@H](NC(=O)[C@H](Cc1ccccc1)NC(=O)[C@H](CCCN=C(N)N)NC(=O)[C@@H](N)CCC(N)=O)C(C)(C)S)[C@@H](C)O)C(=O)N[C@@H](Cc1ccc(O)cc1)C(=O)N1CCC[C@H]1C(=O)N[C@@H](CS)C(=O)N[C@@H](CC(N)=O)C(=O)NCC(=O)N1CCC[C@H]1C(=O)O
2 | 0.058 | 1 | CC(C)C[C@H](NC(=O)CN(C)C(=O)CNC(=O)[C@H](Cc1ccccc1)NC(=O)[C@H](Cc1cnc[nH]1)NC(=O)CNC(=O)[C@@H](NC(=O)[C@@H](NC(=O)[C@H](Cc1ccccc1)NC(=O)[C@@H](N)CCCNC(=N)N)C(C)(C)S)[C@@H](C)O)C(=O)N[C@@H](Cc1ccc(O)cc1)C(=O)N1CCC[C@H]1C(=O)N[C@@H](CS)C(=O)O
3 | 20 | 110 | CC(C)C[C@H](NC(=O)CNC(=O)CNC(=O)[C@H](Cc1ccccc1)NC(=O)[C@H](Cc1cnc[nH]1)NC(=O)CNC(=O)[C@@H](NC(=O)[C@@H](N)CS)[C@@H](C)O)C(=O)N[C@@H](Cc1ccc(O)cc1)C(=O)N1CCC[C@H]1C(=O)N[C@@H](CS)C(=O)O (H-CTGHFGGLYPC-OH)
4 | > 250 | > 125 | CC(C)C[C@H](NC(=O)CNC(=O)CNC(=O)[C@@H]1Cc2ccccc2CN1C(=O)[C@H](Cc1cnc[nH]1)NC(=O)CNC(=O)[C@@H](NC(=O)[C@@H](NC(=O)[C@H](Cc1ccccc1)NC(=O)[C@H](CCCNC(=N)N)NC(=O)[C@@H](N)CCC(N)=O)C(C)(C)S)[C@@H](C)O)C(=O)N[C@@H](Cc1ccc(O)cc1)C(=O)N1CCC[C@H]1C(=O)N[C@@H](CS)C(=O)N[C@@H](CC(N)=O)C(=O)NCC(=O)N1CCC[C@H]1C(=O)O
5 | 10 | 87 | CC(C)C[C@H](NC(=O)CNC(=O)CNC(=O)[C@H](Cc1ccccc1)NC(=O)[C@H](Cc1cnc[nH]1)NC(=O)CNC(=O)[C@@H](NC(=O)[C@H](CS)NC(=O)[C@H](Cc1ccccc1)NC(=O)[C@@H](N)CCCN=C(N)N)[C@@H](C)O)C(=O)N[C@@H](Cc1ccc(O)cc1)C(=O)N1CCC[C@H]1C(=O)N[C@@H](CS)C(=O)O
6 | 0.51 | 2.8 | CC(C)C[C@H](NC(=O)CNC(=O)[C@@H](Cc1ccccc1)NC(=O)[C@H](Cc1ccccc1)NC(=O)[C@H](Cc1cnc[nH]1)NC(=O)CNC(=O)[C@@H](NC(=O)[C@@H](NC(=O)[C@H](Cc1ccccc1)NC(=O)[C@H](CCCNC(=N)N)NC(=O)[C@@H](N)CCC(N)=O)C(C)(C)S)[C@@H](C)O)C(=O)N[C@@H](Cc1ccc(O)cc1)C(=O)N1CCC[C@H]1C(=O)N[C@@H](CS)C(=O)N[C@@H](CC(N)=O)C(=O)NCC(=O)N1CCC[C@H]1C(=O)O
7 | 0.059 | 2.1 | CC(C)C[C@@H](C(=O)N[C@@H](Cc1ccc(O)cc1)C(=O)N1CCC[C@H]1C(=O)N[C@@H](CS)C(=O)O)N(C)C(=O)CNC(=O)CNC(=O)[C@H](Cc1ccccc1)NC(=O)[C@H](Cc1cnc[nH]1)NC(=O)CNC(=O)[C@@H](NC(=O)[C@@H](NC(=O)[C@H](Cc1ccccc1)NC(=O)[C@@H](N)CCCN=C(N)N)C(C)(C)S)[C@@H](C)O
8 | 0.37 | 2 | CC(C)C[C@H](NC(=O)CNC(=O)CNC(=O)[C@H](Cc1ccccc1)NC(=O)[C@H](Cc1cnc[nH]1)NC(=O)CNC(=O)[C@@H](NC(=O)[C@@H](NC(=O)[C@H](Cc1ccccc1)NC(=O)[C@H](CCCN=C(N)N)NC(=O)[C@@H](N)CCC(N)=O)C(C)(C)S)[C@@H](C)O)C(=O)N[C@@H](Cc1ccc(O)cc1)C(=O)N1CCC[C@H]1C(=O)N[C@H](C(=O)N[C@@H](CC(N)=O)C(=O)NCC(=O)N1CCC[C@H]1C(=O)O)C(C)(C)S
9 | 0.67 | 7.2 | CC(C)C[C@H](NC(=O)CN1CCC[C@H](NC(=O)[C@H](Cc2ccccc2)NC(=O)[C@H](Cc2cnc[nH]2)NC(=O)CNC(=O)[C@@H](NC(=O)[C@H](NC(=O)[C@H](Cc2ccccc2)NC(=O)[C@@H](N)CCCN=C(N)N)C(C)(C)S)[C@@H](C)O)C1=O)C(=O)N[C@@H](Cc1ccc(O)cc1)C(=O)N1CCC[C@H]1C(=O)N[C@@H](CS)C(=O)O
10 | 7.8 | 80 | CC(C)C[C@H](NC(=O)CNC(=O)CNC(=O)[C@H](CCc1ccccc1)NC(=O)[C@H](Cc1cnc[nH]1)NC(=O)CNC(=O)[C@@H](NC(=O)[C@@H](NC(=O)[C@H](Cc1ccccc1)NC(=O)[C@H](CCCNC(=N)N)NC(=O)[C@@H](N)CCC(N)=O)C(C)(C)S)[C@@H](C)O)C(=O)N[C@@H](Cc1ccc(O)cc1)C(=O)N1CCC[C@H]1C(=O)N[C@@H](CS)C(=O)N[C@@H](CC(N)=O)C(=O)NCC(=O)N1CCC[C@H]1C(=O)O
11 | 15 | 80 | CC(C)C[C@H](NC(=O)CNC(=O)CNC(=O)[C@H](Cc1ccccc1)NC(=O)[C@H](Cc1cnc[nH]1)NC(=O)CNC(=O)[C@@H](NC(=O)[C@H](CCC(=O)O)NC(=O)[C@H](Cc1ccccc1)NC(=O)[C@H](CCCN=C(N)N)NC(=O)[C@@H](N)CCC(N)=O)[C@@H](C)O)C(=O)N[C@@H](Cc1ccc(O)cc1)C(=O)N1CCC[C@H]1C(=O)N[C@@H](CCCN)C(=O)N[C@@H](CC(N)=O)C(=O)NCC(=O)N1CCC[C@H]1C(=O)O
12 | > 250 | > 125 | CC(C)C[C@H](NC(=O)CNC(=O)CNC(=O)[C@@H](NC(=O)[C@H](Cc1cnc[nH]1)NC(=O)CNC(=O)[C@@H](NC(=O)[C@@H](NC(=O)[C@H](Cc1ccccc1)NC(=O)[C@H](CCCN=C(N)N)NC(=O)[C@@H](N)CCC(N)=O)C(C)(C)S)[C@@H](C)O)c1ccccc1)C(=O)N[C@@H](Cc1ccc(O)cc1)C(=O)N1CCC[C@H]1C(=O)N[C@@H](CS)C(=O)N[C@@H](CC(N)=O)C(=O)NCC(=O)N1CCC[C@H]1C(=O)O
13 | > 250 | > 250 | H-TGHFGGLYP-OH
14 | 230 | > 125 | CC(C)C[C@H](NC(=O)CNC(=O)CNC(=O)[C@H](Cc1ccc(C(C)(C)C)cc1)NC(=O)[C@H](Cc1cnc[nH]1)NC(=O)CNC(=O)[C@@H](NC(=O)[C@@H](NC(=O)[C@H](Cc1ccccc1)NC(=O)[C@H](CCCNC(=N)N)NC(=O)[C@@H](N)CCC(N)=O)C(C)(C)S)[C@@H](C)O)C(=O)N[C@@H](Cc1ccc(O)cc1)C(=O)N1CCC[C@H]1C(=O)N[C@@H](CS)C(=O)O
15 | > 250 | > 125 | CC(C)C[C@H](NC(=O)CNC(=O)CNC(=O)[C@H](Cc1ccccc1)NC(=O)[C@H](C)NC(=O)CNC(=O)[C@@H](NC(=O)[C@H](CS)NC(=O)[C@H](Cc1ccccc1)NC(=O)[C@H](CCCNC(=N)N)NC(=O)[C@@H](N)CCC(N)=O)[C@@H](C)O)C(=O)N[C@@H](Cc1ccc(O)cc1)C(=O)N1CCC[C@H]1C(=O)N[C@@H](CS)C(=O)N[C@@H](CC(N)=O)C(=O)NCC(=O)N1CCC[C@H]1C(=O)O
16 | 34 | 110 | CC(C)C[C@H](NC(=O)CNC(=O)CNC(=O)[C@H](Cc1ccccc1)NC(=O)[C@H](Cc1cnc[nH]1)NC(=O)CNC(=O)[C@@H](NC(=O)[C@@H](NC(=O)[C@H](Cc1ccccc1)NC(=O)[C@H](CCCN=C(N)N)NC(=O)[C@@H](N)CCC(N)=O)C(C)(C)S)[C@@H](C)O)C(=O)N[C@@H](Cc1ccc(N)cc1)C(=O)N1CCC[C@H]1C(=O)N[C@@H](CS)C(=O)N[C@@H](CC(N)=O)C(=O)NCC(=O)N1CCC[C@H]1C(=O)O
17 | 3.9 | 21 | CC(C)C[C@H](NC(=O)CNC(=O)CNC(=O)[C@H](Cc1ccccc1)NC(=O)[C@H](Cc1cnc[nH]1)NC(=O)CNC(=O)[C@@H](NC(=O)[C@H](CS)NC(=O)[C@H](Cc1ccccc1)NC(=O)[C@H](CCCN=C(N)N)NC(=O)[C@@H](N)CCC(N)=O)[C@@H](C)O)C(=O)N[C@@H](Cc1ccc(O)cc1)C(=O)N1CCC[C@H]1C(=O)N[C@H](CCS)C(=O)N[C@@H](CC(N)=O)C(=O)NCC(=O)N1CCC[C@H]1C(=O)O
18 | 4.9 | 30 | CC(C)C[C@H](NC(=O)CNC(=O)CNC(=O)[C@H](Cc1ccccc1)NC(=O)[C@H](Cc1cnc[nH]1)NC(=O)CNC(=O)[C@H](C)NC(=O)[C@H](CS)NC(=O)[C@H](Cc1ccccc1)NC(=O)[C@H](CCCN=C(N)N)NC(=O)[C@@H](N)CCC(N)=O)C(=O)N[C@@H](Cc1ccc(O)cc1)C(=O)N1CCC[C@H]1C(=O)N[C@@H](CS)C(=O)N[C@@H](CC(N)=O)C(=O)NCC(=O)N1CCC[C@H]1C(=O)O (H-QRFCAGHFGGLYPCNGP-OH)
19 | 0.84 | 1.6 | CC(C)C[C@@H](C(=O)N[C@@H](Cc1ccc(O)cc1)C(=O)N1CCC[C@H]1C(=O)N[C@@H](CS)C(=O)O)N(C)C(=O)CN(C)C(=O)CNC(=O)[C@H](Cc1ccccc1)NC(=O)[C@H](Cc1cscn1)NC(=O)CNC(=O)[C@@H](NC(=O)[C@@H](NC(=O)[C@H](Cc1ccccc1)NC(=O)[C@@H](N)CCCN=C(N)N)C(C)(C)S)[C@@H](C)O
20 | 0.48 | 2.4 | CC(C)C[C@H](NC(=O)C(C)(C)NC(=O)CNC(=O)[C@H](Cc1ccccc1)NC(=O)[C@H](Cc1cnc[nH]1)NC(=O)CNC(=O)[C@@H](NC(=O)[C@@H](NC(=O)[C@H](Cc1ccccc1)NC(=O)[C@H](CCCNC(=N)N)NC(=O)[C@@H](N)CCC(N)=O)C(C)(C)S)[C@@H](C)O)C(=O)N[C@@H](Cc1ccc(O)cc1)C(=O)N1CCC[C@H]1C(=O)N[C@@H](CS)C(=O)N[C@@H](CC(N)=O)C(=O)NCC(=O)N1CCC[C@H]1C(=O)O
21 | 9.4 | 33 | CC(C)C[C@H](NC(=O)[C@H](Cc1ccc(O)cc1)NC(=O)[C@@H]1CSSC[C@H](NC(=O)[C@H](Cc2ccccc2)NC(=O)[C@H](CO)NC(=O)[C@@H](N)CC(N)=O)C(=O)N[C@@H](CCCN=C(N)N)C(=O)NCC(=O)N[C@@H](CCCN=C(N)N)C(=O)N2CCC[C@H]2C(=O)NCC(=O)N[C@@H](Cc2cnc[nH]2)C(=O)N[C@@H](Cc2ccccc2)C(=O)NCC(=O)NCC(=O)N1)C(=O)N[C@@H](Cc1ccccc1)C(=O)O (H-NSFCRGRPGHFGGCYLF-OH; disulfide 4-14)
22 | 34 | 239 | CC(C)C[C@H](NC(=O)CNC(=O)CNC(=O)[C@H](Cc1ccccc1)NC(=O)[C@H](Cc1cnc[nH]1)NC(=O)CNC(=O)[C@@H](NC(=O)[C@@H](N)CS)[C@@H](C)O)C(=O)N[C@@H](Cc1ccc(O)cc1)C(=O)N1CCC[C@H]1C(=O)N[C@@H](CS)C(=O)N[C@@H](CC(N)=O)C(=O)NCC(=O)N1CCC[C@H]1C(=O)O (H-CTGHFGGLYPCNGP-OH)
